Laboratory results: PubChem BioAssay AID2522 (Broad Institute, 2010)
Inconclusive results are not listed. The source made the active and inactive calls.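 How the source made its calls: active means mean inhibition at 30 µM above 50% in every run; inconclusive means inhibition above 50% in some runs but not in others; inactive means inhibition at most 50% in every run.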

Test system: human washed platelets, A23187-induced P-selectin, flow cytometry
Assay: inhibitors of A23187-stimulated platelet P-selectin exposure, selectivity assay, cell-based, fluorescence, flow cytometry, platelets (AID 2522)
Settings: at 30 µM, stronger effect = higher value
How it was run: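 Dosing: single compound dose of 30 µM. Material: platelets, A23187-induced surface P-selectin expression. Also added: Ca2+ ionophore A23187 at 10 µM, 15 min stimulation. Incubation: 20 min compound pre-incubation, 15 min A23187, 20 min staining. Detection: flow cytometry with PE-labeled anti-P-selectin antibody.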

## C/C(=N/NC(=O)C1CCCC1)c1ccc(NC(=O)C(F)(F)F)cc1
  inhibition: 6% (inactive)
Measured here: inhibition, second run
  inhibition: 1%
